Reference: ChEMBL document CHEMBL1649165, “Activity profile in vitro of micafungin against Spanish clinical isolates of common and emerging species of yeasts and molds” (2009)
Values after ≈ are worked out from the molar mass of the structure shown.

Columns and labels:
Type in all cases: functional
Pichia kudriavzevii = assay: Antimicrobial activity against Candida krusei by broth microdilution method
Procedure, shortened: (§1)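 Clinical isolates from human patients, tested by broth microdilution using the AFST-EUCAST reference procedure for fermentative yeasts. The MIC was read per that reference method.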

Mucor = assay: Antimicrobial activity against Mucor spp.by broth microdilution method
Procedure, shortened: (§2)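 Filamentous fungus clinical isolates tested by the AFST-EUCAST reference broth microdilution method for moulds. For echinocandins, the endpoint was the minimum effective concentration: the lowest drug concentration giving aberrant hyphal growth, read with an inverted microscope.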

Clavispora lusitaniae = assay: Antimicrobial activity against Candida lusitaniae by broth microdilution method; procedure, shortened: as §1
Aspergillus versicolor = assay: Antimicrobial activity against Aspergillus versicolor by broth microdilution method
Procedure, shortened: (§3)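 Clinical mould isolates, tested by broth microdilution using the AFST-EUCAST reference method for filamentous fungi. For echinocandins, the endpoint was the minimum effective concentration: the lowest drug concentration giving aberrant hyphal growth, read with an inverted microscope.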

Lecythophora hoffmannii = assay: Antimicrobial activity against Lecythophora hoffmannii by broth microdilution method; conditions: Coniochaeta hoffmannii; procedure, shortened: as §2
Alternaria alternata = assay: Antimicrobial activity against Alternaria alternata by broth microdilution method; procedure, shortened: as §3
Debaryomyces hansenii = assay: Antimicrobial activity against Candida famata by broth microdilution method; procedure, shortened: as §1
Aureobasidium pullulans = assay: Antimicrobial activity against Aureobasidium pullulans by broth microdilution method
Aspergillus niger = assay: Antimicrobial activity against Aspergillus niger by broth microdilution method; procedure, shortened: as §3
[1] = system: Scopulariopsis brevicaulis; assay: Antimicrobial activity against Scopulariopsis brevicaulis by broth microdilution method; procedure, shortened: as §2
Beauveria bassiana = assay: Antimicrobial activity against Beauveria bassiana by broth microdilution method; procedure, shortened: as §3
Scedosporium apiospermum = assay: Antimicrobial activity against Scedosporium apiospermum by broth microdilution method; procedure, shortened: as §2
Papiliotrema laurentii = assay: Antimicrobial activity against Cryptococcus laurentii by broth microdilution method
Procedure, shortened: (§4)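 Clinical isolates of nonfermentative yeasts, tested by broth microdilution following EUCAST recommendations. The only change from that method was a minor modification to improve growth.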

Cladosporium = assay: Antimicrobial activity against Cladosporium spp. by broth microdilution method; procedure, shortened: as §3
Aspergillus nidulans = assay: Antimicrobial activity against Aspergillus nidulans by broth microdilution method; procedure, shortened: as §3
Diutina rugosa = assay: Antimicrobial activity against Candida rugosa by broth microdilution method; procedure, shortened: as §1
Magnusiomyces capitatus = assay: Antimicrobial activity against Dipodascus capitatus by broth microdilution method
Trichosporon asahii = assay: Antimicrobial activity against Trichosporon asahii by broth microdilution method
Procedure, shortened: (§5)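 Nonfermentative yeast clinical isolates (Rhodotorula, Trichosporon) tested by broth microdilution. The EUCAST yeast recommendations were followed strictly, with one minor modification to improve growth. MIC was read as the endpoint.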

Aspergillus = assay: Antimicrobial activity against Aspergillus spp. by broth microdilution method; procedure, shortened: as §3
Coprinellus domesticus = assay: Antimicrobial activity against Hormographiella verticillata by broth microdilution method; procedure, shortened: as §2
Rhizomucor = assay: Antimicrobial activity against Rhizomucor spp.by broth microdilution method; procedure, shortened: as §2
Aspergillus ustus = assay: Antimicrobial activity against Aspergillus ustus by broth microdilution method; procedure, shortened: as §3
Fusarium verticillioides = assay: Antimicrobial activity against Fusarium verticillioides by broth microdilution method; procedure, shortened: as §2
Fusarium equiseti = assay: Antimicrobial activity against Fusarium equiseti by broth microdilution method; procedure, shortened: as §3
Fusarium oxysporum = assay: Antimicrobial activity against Fusarium oxysporum by broth microdilution method; procedure, shortened: as §3
[2] = system: Cunninghamella bertholletiae; assay: Antimicrobial activity against Cunninghamella bertholletiae by broth microdilution method; procedure, shortened: as §3
Aspergillus flavus = assay: Antimicrobial activity against Aspergillus flavus by broth microdilution method; procedure, shortened: as §3
Naganishia albida = assay: Antimicrobial activity against Cryptococcus albidus by broth microdilution method; procedure, shortened: as §4
Rhodotorula glutinis = assay: Antimicrobial activity against Rhodotorula glutinis by broth microdilution method; procedure, shortened: as §5
Paecilomyces variotii = assay: Antimicrobial activity against Paecilomyces variotii by broth microdilution method; procedure, shortened: as §2
Candida parapsilosis = assay: Antimicrobial activity against Candida parapsilosis by broth microdilution method; conditions: Lodderomyces parapsilosis; procedure, shortened: as §1
Fusarium solani = assay: Antimicrobial activity against Fusarium solani by broth microdilution method; procedure, shortened: as §2
Fusarium reticulatum = assay: Antimicrobial activity against Fusarium reticulatum by broth microdilution method; procedure, shortened: as §2
Rhodotorula mucilaginosa = assay: Antimicrobial activity against Rhodotorula mucilaginosa by broth microdilution method; procedure, shortened: as §5
Paecilomyces lilacinus = assay: Antimicrobial activity against Paecilomyces lilacinus by broth microdilution method; conditions: Purpureocillium lilacinum; procedure, shortened: as §2
Neurospora sitophila = assay: Antimicrobial activity against Chrysonilia sitophila by broth microdilution method; procedure, shortened: as §3
Saksenaea vasiformis = assay: Antimicrobial activity against Saksenaea vasiformis by broth microdilution method; procedure, shortened: as §2
[Candida] intermedia = Antimicrobial activity against Candida intermedia by broth microdilution method; conditions: Sungouiella intermedia; procedure, shortened: as §1
Fennellia nivea = assay: Antimicrobial activity against Aspergillus niveus by broth microdilution method; procedure, shortened: as §3
Aspergillus terreus = assay: Antimicrobial activity against Aspergillus terreus by broth microdilution method; procedure, shortened: as §3
[3] = Antimicrobial activity against Rhizopus microsporus by broth microdilution method; procedure, shortened: as §2
Trichosporon dermatis = assay: Antimicrobial activity against Trichosporon dermatis by broth microdilution method; conditions: Cutaneotrichosporon dermatis; procedure, shortened: as §5
Trichosporon = assay: Antimicrobial activity against Trichosporon spp. by broth microdilution method; procedure, shortened: as §5
Trichosporon ovoides = assay: Antimicrobial activity against Trichosporon ovoides by broth microdilution method; procedure, shortened: as §5
Exophiala dermatitidis = assay: Antimicrobial activity against Exophiala dermatitidis by broth microdilution method
Lewia infectoria = assay: Antimicrobial activity against Alternaria infectoria by broth microdilution method; procedure, shortened: as §3

Structure (SMILES): CCC(C)n1ncn(-c2ccc(N3CCN(c4ccc(OCC5COC(Cn6cncn6)(c6ccc(Cl)cc6Cl)O5)cc4)CC3)cc2)c1=O (configuration not stated) [ITRACONAZOLE]
- MIC50 (Pichia kudriavzevii): 0.25 µg/mL (≈ 0.354 µM)
- MIC90 (Pichia kudriavzevii): 0.25 µg/mL (≈ 0.354 µM)
- MIC50 (Mucor): > 8 µg/mL
- MIC90 (Mucor): > 8 µg/mL
- MIC50 (Clavispora lusitaniae): 0.02 µg/mL (≈ 0.0283 µM)
- MIC90 (Clavispora lusitaniae): 0.03 µg/mL (≈ 0.0425 µM)
- MIC50 (Aspergillus versicolor): 0.5 µg/mL (≈ 0.709 µM)
- MIC90 (Aspergillus versicolor): 1 µg/mL (≈ 1.42 µM)
- MIC50 (Lecythophora hoffmannii): 0.12 µg/mL (≈ 0.17 µM)
- MIC90 (Lecythophora hoffmannii): > 8 µg/mL
- MIC50 (Alternaria alternata): 0.5 µg/mL (≈ 0.709 µM)
- MIC90 (Alternaria alternata): > 8 µg/mL
- MIC50 (Debaryomyces hansenii): 0.12 µg/mL (≈ 0.17 µM)
- MIC90 (Debaryomyces hansenii): > 8 µg/mL
- MIC50 (Aureobasidium pullulans): 0.12 µg/mL (≈ 0.17 µM)
- MIC90 (Aureobasidium pullulans): > 8 µg/mL
- MIC50 (Aspergillus niger): 1 µg/mL (≈ 1.42 µM)
- MIC90 (Aspergillus niger): > 8 µg/mL
- MIC50 [1]: > 8 µg/mL
- MIC90 [1]: > 8 µg/mL
- MIC50 (Beauveria bassiana): > 8 µg/mL
- MIC90 (Beauveria bassiana): > 8 µg/mL
- MIC50 (Scedosporium apiospermum): 1 µg/mL (≈ 1.42 µM)
- MIC90 (Scedosporium apiospermum): > 8 µg/mL
- MIC50 (Papiliotrema laurentii): 0.5 µg/mL (≈ 0.709 µM)
- MIC90 (Papiliotrema laurentii): > 8 µg/mL
- MIC50 (Cladosporium): 0.12 µg/mL (≈ 0.17 µM)
- MIC90 (Cladosporium): > 8 µg/mL
- MIC50 (Aspergillus nidulans): 0.25 µg/mL (≈ 0.354 µM)
- MIC90 (Aspergillus nidulans): 0.5 µg/mL (≈ 0.709 µM)
- MIC50 (Diutina rugosa): 0.12 µg/mL (≈ 0.17 µM)
- MIC90 (Diutina rugosa): > 8 µg/mL
- MIC50 (Magnusiomyces capitatus): 0.25 µg/mL (≈ 0.354 µM)
- MIC90 (Magnusiomyces capitatus): 0.5 µg/mL (≈ 0.709 µM)
- MIC50 (Trichosporon asahii): 0.5 µg/mL (≈ 0.709 µM)
- MIC90 (Trichosporon asahii): > 8 µg/mL
- MIC50 (Aspergillus): 0.5 µg/mL (≈ 0.709 µM)
- MIC90 (Aspergillus): > 8 µg/mL
- MIC50 (Coprinellus domesticus): > 8 µg/mL
- MIC90 (Coprinellus domesticus): > 8 µg/mL
- MIC50 (Rhizomucor): > 8 µg/mL
- MIC90 (Rhizomucor): > 8 µg/mL
- MIC50 (Aspergillus ustus): 0.5 µg/mL (≈ 0.709 µM)
- MIC90 (Aspergillus ustus): > 8 µg/mL
- MIC50 (Fusarium verticillioides): > 8 µg/mL
- MIC90 (Fusarium verticillioides): > 8 µg/mL
- MIC50 (Fusarium equiseti): > 8 µg/mL
- MIC90 (Fusarium equiseti): > 8 µg/mL
- MIC50 (Fusarium oxysporum): > 8 µg/mL
- MIC90 (Fusarium oxysporum): > 8 µg/mL
- MIC50 [2]: > 8 µg/mL
- MIC90 [2]: > 8 µg/mL
- MIC50 (Aspergillus flavus): 0.25 µg/mL (≈ 0.354 µM)
- MIC90 (Aspergillus flavus): 0.5 µg/mL (≈ 0.709 µM)
- MIC50 (Naganishia albida): 0.5 µg/mL (≈ 0.709 µM)
- MIC90 (Naganishia albida): > 8 µg/mL
- MIC50 (Rhodotorula glutinis): 0.5 µg/mL (≈ 0.709 µM)
- MIC90 (Rhodotorula glutinis): > 8 µg/mL
- MIC50 (Paecilomyces variotii): 0.06 µg/mL (≈ 0.085 µM)
- MIC90 (Paecilomyces variotii): 0.25 µg/mL (≈ 0.354 µM)
- MIC50 (Candida parapsilosis): 0.02 µg/mL (≈ 0.0283 µM)
- MIC90 (Candida parapsilosis): 0.03 µg/mL (≈ 0.0425 µM)
- MIC50 (Fusarium solani): > 8 µg/mL
- MIC90 (Fusarium solani): > 8 µg/mL
- MIC50 (Fusarium reticulatum): > 8 µg/mL
- MIC90 (Fusarium reticulatum): > 8 µg/mL
- MIC50 (Rhodotorula mucilaginosa): 8 µg/mL (≈ 11.3 µM)
- MIC90 (Rhodotorula mucilaginosa): > 8 µg/mL
- MIC50 (Paecilomyces lilacinus): > 8 µg/mL
- MIC90 (Paecilomyces lilacinus): > 8 µg/mL
- MIC50 (Neurospora sitophila): > 8 µg/mL
- MIC90 (Neurospora sitophila): > 8 µg/mL
- MIC50 (Saksenaea vasiformis): > 8 µg/mL
- MIC90 (Saksenaea vasiformis): > 8 µg/mL
- MIC50 ([Candida] intermedia): 0.12 µg/mL (≈ 0.17 µM)
- MIC90 ([Candida] intermedia): > 8 µg/mL
- MIC50 (Fennellia nivea): 0.5 µg/mL (≈ 0.709 µM)
- MIC90 (Fennellia nivea): > 8 µg/mL
- MIC50 (Aspergillus terreus): 0.25 µg/mL (≈ 0.354 µM)
- MIC90 (Aspergillus terreus): 0.5 µg/mL (≈ 0.709 µM)
- MIC50 [3]: > 8 µg/mL
- MIC90 [3]: > 8 µg/mL
- MIC50 (Trichosporon dermatis): 0.5 µg/mL (≈ 0.709 µM)
- MIC90 (Trichosporon dermatis): > 8 µg/mL
- MIC50 (Trichosporon): 0.5 µg/mL (≈ 0.709 µM)
- MIC90 (Trichosporon): > 8 µg/mL
- MIC50 (Trichosporon ovoides): 0.5 µg/mL (≈ 0.709 µM)
- MIC90 (Trichosporon ovoides): > 8 µg/mL
- MIC50 (Exophiala dermatitidis): 0.12 µg/mL (≈ 0.17 µM)
- MIC90 (Exophiala dermatitidis): > 8 µg/mL
- MIC50 (Lewia infectoria): 2 µg/mL (≈ 2.83 µM)
- MIC90 (Lewia infectoria): > 8 µg/mL
